Measurements as given in ChEMBL document CHEMBL4000256, “Light-Regulated NO Release as a Novel Strategy To Overcome Doxorubicin Multidrug Resistance” (ACS Med Chem Lett, 2017).
Calls of active or inactive are those of the source. No cut-off for these calls is given here.

Key:
[1] = system: M14; assay: Dark toxicity in human M14 cells assessed as increase in LDH release at 5 uM measured after 20 mins by spectrophotometric method; format: cell-based; details: m14, 20 min
Method in brief: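 Cells (M14 melanoma, human fibroblasts or rat H9c2 cardiomyocytes) kept 20 min at room temperature in PBS in the dark, with 5 μM compound, given alone or with equimolar 5 μM doxorubicin. Cytotoxicity read as extracellular LDH release. Triplicate measurements, n = 3.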

[2] = system: H9c2; assay: Dark toxicity against rat H9c2 cells at 5 uM measured after 20 mins by spectrophotometric method; format: cell-based; details: h9c2, 20 min
Method in brief: (§1)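 Human fibroblasts or rat H9c2 cardiomyocytes kept 20 min at room temperature in PBS, either in the dark or irradiated at λexc 400 nm, 7 mW/cm2, with or without 5 μM test agent. Cytotoxicity measured in triplicate; means ± SD, n = 3.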

[3] = system: Fibroblast; assay: Dark toxicity against human fibroblasts at 5 uM measured after 20 mins by spectrophotometric method; format: cell-based; method in brief: as §1
[4] = system: M14; assay: Dark toxicity in human M14 cells assessed as increase in nitrite levels at 5 uM measured after 20 mins by Griess reagent based spectrophotometric method; format: cell-based; details: m14, 20 min
[5] = system: H9c2; assay: Cytotoxicity against 7 mW/cm'2 irradiated rat H9c2 cells at 5 uM measured after 20 mins by spectrophotometric method; format: cell-based; details: h9c2, 20 min; method in brief: as §1
[6] = system: Fibroblast; assay: Cytotoxicity against 7 mW/cm'2 irradiated human fibroblasts at 5 uM measured after 20 mins by spectrophotometric method; format: cell-based; method in brief: as §1
[7] = system: M14; assay: Cytotoxicity against 7 mW/cm'2 irradiated human M14 cells assessed as increase in LDH release at 5 uM measured after 20 mins by spectrophotometric method; format: functional, cell-based
Method in brief: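 Cells (M14 melanoma, human fibroblasts or rat H9c2 cardiomyocytes) kept 20 min at room temperature in PBS under 400 nm light (7 mW/cm2), alone or with 5 μM compound, given alone or with equimolar 5 μM doxorubicin. Damage read as extracellular LDH release. Triplicate measurements, n = 3.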

[8] = organism: Bos taurus; assay: Binding affinity to calf thymus duplex DNA by fluorescence spectroscopic method

- K [8]: 630000 M⁻¹
SMILES: COc1cccc2c1C(=O)c1c(O)c3c(c(O)c1C2=O)C[C@@](O)(C(=O)CO)C[C@@H]3O[C@H]1C[C@H](N)[C@H](O)[C@H](C)O1.Cl [DOXORUBICIN HYDROCHLORIDE]
- Activity [1]: Non-Toxic
- Activity [2]: Toxic
- Activity [3]: Toxic
- Activity [4]: Non-Toxic
- Activity [5]: Toxic
- Activity [6]: Toxic
- Activity [7]: inactive
